{
  "source": "ChEMBL document CHEMBL1154881",
  "about": "“Synthesis and antimicrobial activities of novel 1,5-diaryl pyrazoles” (2010)",
  "format_in_all_cases": "functional",
  "key": {"[1]": {"system": "Trichophyton mentagrophytes", "test": "Antifungal activity against Trichophyton mentagrophytes at 10 to 50 ug/ml after 3 to 4 days"}, "Pseudomonas aeruginosa": {"system": "Pseudomonas aeruginosa", "test": "Antibacterial activity against Pseudomonas aeruginosa ATTC 27853 after 24 hrs by disk diffusion method", "method_in_brief": "(§1)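 Disc diffusion, each concentration tested in triplicate on nutrient agar seeded separately with fresh bacteria. Incubation 37 °C, 24 h. Solvent and growth controls included. Zones of inhibition recorded. The K. pneumoniae strain was recultured.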"}, "Aspergillus flavus": {"system": "Aspergillus flavus", "test": "Antifungal activity against Aspergillus flavus NCIM 524 after 3 to 4 days by serial plate dilution method", "method_in_brief": "(§2)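 Sabouraud's agar (peptone 1 g, D-glucose 4 g, agar 2 g per 100 ml water, pH 5.7) plates were lawned with spore suspension (a loopful in 3 ml normal saline) and dried 1 h at 37 °C. Wells were punched and filled with compound in DMSO at 10–50 mg/ml, with a DMSO control. Plates in triplicate, 37 °C for 3–4 days.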"}, "Talaromyces marneffei [2]": {"system": "Talaromyces marneffei", "test": "Antifungal activity against Penicillium marneffei after 3 to 4 days by serial plate dilution method", "method_in_brief": "as §2"}, "Staphylococcus aureus [3]": {"system": "Staphylococcus aureus", "test": "Antibacterial activity against Staphylococcus aureus ATTC 25923 after 24 hrs by disk diffusion method", "method_in_brief": "as §1"}, "Staphylococcus aureus [4]": {"system": "Staphylococcus aureus", "test": "Antibacterial activity against Staphylococcus aureus ATTC 25923 after 24 hrs by broth dilution method", "details": "ATTC 25923, 24 h"}, "Aspergillus fumigatus": {"system": "Aspergillus fumigatus", "test": "Antifungal activity against Aspergillus fumigatus NCIM 902 after 3 to 4 days by serial plate dilution method", "method_in_brief": "as §2"}, "Talaromyces marneffei [5]": {"system": "Talaromyces marneffei", "test": "Antifungal activity against Penicillium marneffei at 10 to 50 ug/ml after 3 to 4 days"}, "Escherichia coli [6]": {"system": "Escherichia coli", "test": "Antibacterial activity against Escherichia coli ATTC 25922 after 24 hrs by disk diffusion method", "method_in_brief": "as §1"}, "Klebsiella pneumoniae [7]": {"system": "Klebsiella pneumoniae", "test": "Antibacterial activity against Klebsiella pneumoniae after 24 hrs by broth dilution method"}, "Klebsiella pneumoniae [8]": {"system": "Klebsiella pneumoniae", "test": "Antibacterial activity against Klebsiella pneumoniae after 24 hrs by disk diffusion method", "method_in_brief": "as §1"}, "[9]": {"system": "Trichophyton mentagrophytes", "test": "Antifungal activity against Trichophyton mentagrophytes after 3 to 4 days by serial plate dilution method", "method_in_brief": "as §2"}, "Escherichia coli [10]": {"system": "Escherichia coli", "test": "Antibacterial activity against Escherichia coli ATTC 25922 after 24 hrs by broth dilution method", "details": "ATTC 25922, 24 h"}},
  "data": [
    {"compound": "CCOC(=O)c1sc(-c2cc(-c3ccc(Cl)cc3)n(-c3ccc(F)cc3)n2)nc1C", "values": [
      {"measurement": "MIC", "setting": "[1]", "value": 12.5, "unit": "µg/mL"},
      {"measurement": "inhibition zone (IZ)", "setting": "Pseudomonas aeruginosa", "value": 19, "unit": "mm"},
      {"measurement": "inhibition zone (IZ)", "setting": "Aspergillus flavus", "value": 22, "unit": "mm"},
      {"measurement": "inhibition zone (IZ)", "setting": "Talaromyces marneffei [2]", "value": 19, "unit": "mm"},
      {"measurement": "inhibition zone (IZ)", "setting": "Staphylococcus aureus [3]", "value": 16, "unit": "mm"},
      {"measurement": "MIC", "setting": "Staphylococcus aureus [4]", "value": 12.5, "unit": "µg/mL"},
      {"measurement": "inhibition zone (IZ)", "setting": "Aspergillus fumigatus", "value": 18, "unit": "mm"},
      {"measurement": "MIC", "setting": "Talaromyces marneffei [5]", "value": 12.5, "unit": "µg/mL"},
      {"measurement": "inhibition zone (IZ)", "setting": "Escherichia coli [6]", "value": 18, "unit": "mm"},
      {"measurement": "MIC", "setting": "Klebsiella pneumoniae [7]", "value": 50, "unit": "µg/mL"},
      {"measurement": "inhibition zone (IZ)", "setting": "Klebsiella pneumoniae [8]", "value": 19, "unit": "mm"},
      {"measurement": "inhibition zone (IZ)", "setting": "[9]", "value": 20, "unit": "mm"},
      {"measurement": "MIC", "setting": "Escherichia coli [10]", "value": 12.5, "unit": "µg/mL"}
    ]}
  ]
}
